Source: ChEMBL document CHEMBL5584271, “Synthesis and Biological Analysis of Iso-dimethyltryptamines in a Model of Light-Induced Retinal Degeneration” (2024)
Activity calls are given as the source filed them. The calls are words filed in the database; no cut-off is given here.

Experiments:
[1] = test system: Mus musculus; test: (§1) Protection against light-induced retinal degeneration in dark-adaptated BALB/c albino mouse assessed as reduction in ONL thinning at 10 mg/kg, ip dosed preincubated with compound for 15 to 30 mins of mydriasis followed by exposure to bright light at 15kLux for 30 mins by electroretinography analysis; assay type: functional, organism-based; conditions: time 45-60 min
Summary of the method: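 Dark-adapted BALB/c albino mice (5–8 weeks) were dosed ip at 10 mg/kg (vehicle 25% DMSO/75% saline) 30 min before 30 min of 15 kLux white light. Pupils were dilated with metaoxedrine/tropicamide at 30 and 15 min prior. One week later, OCT centred on the optic nerve head measured ONL thickness 500 μm from the ONH border, averaged over four quadrants. Analysis used Welch's ANOVA with Dunnett's T3 tests.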

[2] = test system: Mus musculus; test: as §1, with “ERG a- and b-wave amplitude deterioration” for “ONL thinning”; assay type: functional, organism-based; conditions: time 45-60 min
Summary of the method: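 BALB/c albino mice (5–8 weeks) were dark-adapted overnight and given 10 mg/kg ip in 25% DMSO/75% saline 30 min before light. Pupils were dilated with metaoxedrine (20 mg/mL) plus tropicamide (4 mg/mL) at 30 and 15 min prior. Freely moving mice received 30 min of 15 kLux white light. ERG a- and b-wave amplitudes were recorded one week later (10 cd·s/m2 stimulus). Analysis used Welch's ANOVA with Dunnett's T3 post hoc tests.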

[3] = test system: Mus musculus; test: as §1, with “ERG a- and b-wave amplitude deterioration” for “ONL thinning”, “analysis relative to control” for “analysis”; assay type: functional; design: scale not given: the % may be the effect or the level left; conditions: time 45-60 min
Summary of the method: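 BALB/c albino mice aged 5–8 weeks, dark-adapted overnight. Dosed 10 mg/kg ip in 25% DMSO/75% saline 30 min before light. Pupils dilated with metaoxedrin (20 mg/mL) plus tropicamide (4 mg/mL) at 30 and 15 min prior. Exposed to 15 kLux white light for 30 min, freely moving. ERG a- and b-wave amplitudes recorded one week later at 10 cd·s/m2 stimulus. Compared with vehicle; mean ± SEM.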

[4] = test system: Mus musculus; test: as §1, with “[…] relative to control” for “analysis”; assay type: functional; design: scale not given: the % may be the effect or the level left; conditions: time 45-60 min
Summary of the method: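 Same LIRD protocol in BALB/c mice aged 5–8 weeks: 10 mg/kg ip in 25% DMSO/saline 30 min before 30 min of 15 kLux white light, with mydriatics given beforehand. OCT imaging one week later, centred on the optic nerve head. ONL thickness measured 500 μm from the ONH border and averaged over four quadrants. Compared with vehicle; Welch's ANOVA with Dunnett's T3.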

[5] = biological target: 5-hydroxytryptamine receptor 2A (Homo sapiens) (UniProt P28223); test: Binding affinity to 5-HT2A (unknown origin)
[6] = biological target: 5-hydroxytryptamine receptor 2B (Homo sapiens) (UniProt P41595); test: Binding affinity to 5-HT2B (unknown origin)
[7] = biological target: T1, 5-hydroxytryptamine receptor 2C (Homo sapiens) (UniProt P28335); test: Binding affinity to 5-HT2C (unknown origin)
T1 sequence (whole entry): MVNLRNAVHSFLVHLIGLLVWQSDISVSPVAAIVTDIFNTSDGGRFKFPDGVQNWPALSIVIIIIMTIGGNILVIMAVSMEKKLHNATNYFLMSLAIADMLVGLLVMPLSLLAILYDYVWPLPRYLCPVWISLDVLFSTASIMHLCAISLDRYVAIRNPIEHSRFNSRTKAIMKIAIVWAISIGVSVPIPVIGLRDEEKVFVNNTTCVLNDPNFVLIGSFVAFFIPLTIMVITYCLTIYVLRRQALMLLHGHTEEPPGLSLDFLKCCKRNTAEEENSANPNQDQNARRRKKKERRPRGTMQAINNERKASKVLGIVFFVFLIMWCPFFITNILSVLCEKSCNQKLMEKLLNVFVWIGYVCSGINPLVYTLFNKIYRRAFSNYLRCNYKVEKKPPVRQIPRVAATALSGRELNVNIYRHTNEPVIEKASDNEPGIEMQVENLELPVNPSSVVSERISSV

[8] = biological target: T2, 5-hydroxytryptamine receptor 1A (Homo sapiens) (UniProt P08908); test: Binding affinity to 5-HT1A (unknown origin)
T2 sequence (whole entry): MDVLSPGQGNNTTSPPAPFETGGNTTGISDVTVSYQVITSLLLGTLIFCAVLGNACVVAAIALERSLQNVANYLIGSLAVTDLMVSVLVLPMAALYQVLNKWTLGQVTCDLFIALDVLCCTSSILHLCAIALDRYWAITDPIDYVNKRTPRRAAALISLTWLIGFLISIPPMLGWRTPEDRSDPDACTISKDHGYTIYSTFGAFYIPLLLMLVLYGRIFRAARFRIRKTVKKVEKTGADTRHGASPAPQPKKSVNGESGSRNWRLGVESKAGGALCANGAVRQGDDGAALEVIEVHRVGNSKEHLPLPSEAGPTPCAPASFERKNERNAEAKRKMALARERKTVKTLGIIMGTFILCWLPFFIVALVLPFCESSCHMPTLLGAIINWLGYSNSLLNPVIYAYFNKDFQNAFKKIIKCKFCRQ

Chain of 5-hydroxytryptamine receptor 2B (Homo sapiens) (P41595 whole entry): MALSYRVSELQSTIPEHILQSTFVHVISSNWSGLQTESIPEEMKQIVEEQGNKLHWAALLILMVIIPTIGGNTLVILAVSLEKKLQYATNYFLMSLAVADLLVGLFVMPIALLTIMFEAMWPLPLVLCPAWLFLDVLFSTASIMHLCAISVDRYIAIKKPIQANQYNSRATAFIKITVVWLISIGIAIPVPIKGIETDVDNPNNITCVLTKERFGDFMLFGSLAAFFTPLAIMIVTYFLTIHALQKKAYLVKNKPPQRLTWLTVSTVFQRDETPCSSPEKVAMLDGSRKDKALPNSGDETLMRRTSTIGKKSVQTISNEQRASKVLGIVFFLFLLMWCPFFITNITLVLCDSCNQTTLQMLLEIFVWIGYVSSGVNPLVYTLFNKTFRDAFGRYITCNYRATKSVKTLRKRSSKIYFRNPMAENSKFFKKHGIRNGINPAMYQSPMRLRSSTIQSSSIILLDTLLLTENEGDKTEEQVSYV
Chain of 5-hydroxytryptamine receptor 2A (Homo sapiens) (P28223 whole entry): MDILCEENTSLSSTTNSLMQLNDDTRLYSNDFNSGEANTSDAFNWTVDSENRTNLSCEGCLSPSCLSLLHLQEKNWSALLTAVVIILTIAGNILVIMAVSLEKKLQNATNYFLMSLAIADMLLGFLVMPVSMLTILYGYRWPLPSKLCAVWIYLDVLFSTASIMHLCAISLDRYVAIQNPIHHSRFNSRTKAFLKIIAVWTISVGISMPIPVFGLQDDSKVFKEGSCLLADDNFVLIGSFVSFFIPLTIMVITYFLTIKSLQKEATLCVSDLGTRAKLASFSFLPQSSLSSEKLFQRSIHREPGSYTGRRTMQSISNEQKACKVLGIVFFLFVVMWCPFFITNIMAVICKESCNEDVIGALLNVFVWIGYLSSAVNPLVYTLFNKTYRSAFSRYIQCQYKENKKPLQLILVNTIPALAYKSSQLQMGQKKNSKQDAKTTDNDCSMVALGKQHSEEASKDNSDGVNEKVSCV

Row | SMILES | Activity [1] | Activity [2] | also measured
1 | CN1C[C@]2(C)C[C@@]23c2cccc4[nH]cc(c24)C[C@H]13 | Active | Active | –
2 | CN1C[C@@H](CO)C=C2c3cccc4[nH]cc(c34)C[C@H]21 | Active | Active | –
3 | CN(C)CCn1cc(Cc2ccccn2)c2cc(F)ccc21 | inactive | inactive | –
4 | CN1C[C@@H](CO)C=C2c3cccc4[nH]cc(c34)C[C@@H]21 | inactive | inactive | –
5 | CN1C[C@H](CO)C=C2c3cccc4[nH]cc(c34)C[C@@H]21 | inactive | inactive | –
6 | CN(C)CCn1cc(Cc2ccccn2)c2c(Br)cccc21 | Active | Active | –
7 | CC(C)C[C@H]1C(=O)N2CCC[C@H]2[C@]2(O)O[C@](NC(=O)[C@@H]3C=C4c5cccc6[nH]c(Br)c(c56)C[C@H]4N(C)C3)(C(C)C)C(=O)N12 [BROMOCRIPTINE] | – | – | Activity [3]: 70%; Activity [4]: 70%
8 | CN1C[C@H](CO)C=C2c3cccc4[nH]cc(c34)C[C@H]21 | Active | Active | –
9 | CCN(CC)C(=O)[C@H]1CN(C)[C@H]2Cc3c[nH]c4cccc(c34)[C@@H]1C2 | inactive | inactive | Activity [5]: inactive; Activity [6]: inactive; Activity [7]: inactive; Activity [8]: inactive
10 | CN1C[C@@]2(C)C[C@]23c2cccc4[nH]cc(c24)C[C@@H]13 | Active | Active | –
11 | CN(C)CCn1cc(Cc2ccccn2)c2ccc(F)cc21 | inactive | inactive | –
